ChEMBL document CHEMBL4665875, “Synthesis, biological evaluation and in silico modeling of novel pan-genotypic NS5A inhibitors” (Bioorg Med Chem, 2020)
Each block holds one molecule with its values, some of them ahead of it.

Tests used:
[1] = Cytotoxicity against HCV genotype 1b NS5A infected human HuH7 cells assessed as reduction in cell viability measured after 72 hrs by CellTiter-Glo assay; conditions: HuH7 cells infected with HCV genotype 1b NS5A
[2] = AUClast in Sprague-Dawley rat at 2 mg/kg, iv measured after 24 hrs by LC-MS/MS analysis; format: ADME, organism-based; parameters: route intravenous, time 24 hrs, dose 2 mg/kg; conditions: in vivo
Outline: (§1)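 Male Sprague-Dawley rats (8–10 weeks), jugular-vein catheterized and fasted 12 h with water available. Intravenous dose of 2 mg/kg given in 10% DMSO/10% Solutol/80% 0.05 M N-methylglucamine. Blood taken into EDTA at 5, 15, 30 min and 1, 2, 4, 8 and 24 h. Plasma precipitated with acetonitrile plus tolbutamide internal standard, then analysed by LC-MS/MS.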

[3] = Half life in Sprague-Dawley rat at 10 mg/kg, po measured after 24 hrs by LC-MS/MS analysis; format: ADME, organism-based; conditions: in vivo, 10 mg/kg, 24 h
Outline: (§2)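 Male Sprague-Dawley rats (8–10 weeks), jugular-vein catheterized and fasted 12 h with water available. Oral dose of 10 mg/kg given in 0.5% methyl cellulose. Blood taken into EDTA at 15, 30 min and 1, 2, 4, 8 and 24 h. Plasma protein-precipitated with acetonitrile containing tolbutamide internal standard, held at −20 °C for 15 min, centrifuged, then analysed by LC-MS/MS.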

[4] = MRT (0 to infinity) in Sprague-Dawley rat at 2 mg/kg, iv measured after 24 hrs by LC-MS/MS analysis; format: ADME, organism-based; conditions: in vivo
Outline: as §1

[5] = AUC (0 to infinity) in Sprague-Dawley rat at 2 mg/kg, iv measured after 24 hrs by LC-MS/MS analysis; format: ADME, organism-based; parameters: route intravenous, dose 2 mg/kg, time 24 hrs; conditions: in vivo
Outline: as §1

[6] = Oral bioavailability in Sprague-Dawley rat at 10 mg/kg, po measured after 24 hrs by LC-MS/MS analysis; format: ADME, organism-based; conditions: in vivo
Outline: as §2

[7] = MRTlast in Sprague-Dawley rat at 2 mg/kg, iv measured after 24 hrs by LC-MS/MS analysis; format: ADME, organism-based; conditions: in vivo
Outline: as §1

[8] = MRT (0 to infinity) in Sprague-Dawley rat at 10 mg/kg, po measured after 24 hrs by LC-MS/MS analysis; format: ADME, organism-based; conditions: in vivo
Outline: as §2

[9] = MRTlast in Sprague-Dawley rat at 10 mg/kg, po measured after 24 hrs by LC-MS/MS analysis; format: ADME, organism-based; conditions: in vivo
Outline: as §2

[10] = Half life in Sprague-Dawley rat at 2 mg/kg, iv measured after 24 hrs by LC-MS/MS analysis; format: ADME, organism-based; conditions: in vivo
Outline: as §1

[11] = AUClast in Sprague-Dawley rat at 10 mg/kg, po measured after 24 hrs by LC-MS/MS analysis; format: ADME, organism-based; parameters: route oral, dose 10 mg/kg, time 24 hrs; conditions: in vivo
Outline: as §2

[12] = AUC (0 to infinity) in Sprague-Dawley rat at 10 mg/kg, po measured after 24 hrs by LC-MS/MS analysis; format: ADME, organism-based; parameters: route oral, time 24 hrs, dose 10 mg/kg; conditions: in vivo, 24 h
Outline: as §2

[13] = Tmax in Sprague-Dawley rat at 10 mg/kg, po measured after 24 hrs by LC-MS/MS analysis; format: ADME, organism-based; conditions: in vivo, 10 mg/kg, 24 h
Outline: as §2

[14] = Tmax in Sprague-Dawley rat at 2 mg/kg, iv measured after 24 hrs by LC-MS/MS analysis; format: ADME, organism-based; conditions: in vivo
Outline: as §1

[15] = Cmax in Sprague-Dawley rat at 2 mg/kg, iv measured after 24 hrs by LC-MS/MS analysis; format: ADME, organism-based; parameters: route intravenous, dose 2 mg/kg, time 24 hrs; conditions: in vivo
Outline: as §1

[16] = Cmax in Sprague-Dawley rat at 10 mg/kg, po measured after 24 hrs by LC-MS/MS analysis; format: ADME, organism-based; parameters: route oral, time 24 hrs, dose 10 mg/kg; conditions: in vivo, 24 h
Outline: as §2

Compound: COC(=O)N[C@H](C(=O)N1CCC[C@H]1c1ncc(-c2ccc(C#CC#Cc3cnc([C@@H]4CCCN4C(=O)[C@H](NC(=O)OC)c4ccccc4)[nH]3)c(-c3cccc(C(C)(C)C)c3)c2)[nH]1)C(C)C
CC50 at 72 h [1]: > 10 µM

Compound: COC(=O)N[C@H](C(=O)N1CCC[C@H]1c1ncc(-c2ccc(C#CC#Cc3cnc([C@@H]4CCCN4C(=O)[C@@H](NC(=O)OC)C(C)C)[nH]3)cc2)[nH]1)c1ccccc1
CC50 at 72 h [1]: > 10 µM

Compound: COC(=O)N[C@H](C(=O)N1CCC[C@H]1c1ncc(-c2ccc(C#CC#Cc3cnc([C@@H]4CCCN4C(=O)[C@H](NC(=O)OC)c4ccccc4)[nH]3)c(-c3ccc(C(C)(C)C)cc3)c2)[nH]1)C(C)C
CC50 at 72 h [1]: > 10 µM

Compound: COC(=O)N[C@H](C(=O)N1CCC[C@H]1c1ncc(-c2ccc(C#CC#Cc3cnc([C@@H]4CCCN4C(=O)[C@H](NC(=O)OC)c4ccccc4)[nH]3)c(-c3ccc(-c4ccccc4)cc3)c2)[nH]1)C(C)C
CC50 at 72 h [1]: > 10 µM

Compound: COC(=O)N[C@H](C(=O)N1CCC[C@H]1c1ncc(-c2ccc(C#CC#Cc3cnc([C@@H]4CCCN4C(=O)[C@H](NC(=O)OC)c4ccccc4)[nH]3)c(-c3ccc(N(C)C)cc3)c2)[nH]1)C(C)C
CC50 at 72 h [1]: > 10 µM

Compound: COC(=O)N[C@H](C(=O)N1CCC[C@H]1c1ncc(C#CC#Cc2ccc(-c3cnc([C@@H]4CCCN4C(=O)[C@@H](NC(=O)OC)C(C)C)[nH]3)cc2-c2ccccc2)[nH]1)C(C)C
CC50 at 72 h [1]: > 10 µM

AUC(0-t) at 24 h [2]: 2720 ng·h/mL
t1/2 [3]: 2.5 h
MRT inf [4]: 3.3 h
AUC(0-inf) [5]: 2730 ng·h/mL
bioavailability [6]: 2.4%
MRT last at 24 h [7]: 3.2 h
MRT inf [8]: 0.4 h
MRT last at 24 h [9]: 0.3 h
half-life [10]: 3.2 h
AUC(0-t) at 24 h [11]: 271 ng·h/mL
AUC [12]: 328.7 ng·h/mL
Tmax [13]: 0.7 h
Tmax [14]: 4.98 min
Cmax [15]: 1160 ng/mL
Cmax [16]: 15.2 ng/mL
Compound: COC(=O)N[C@H](C(=O)N1CCC[C@H]1c1ncc(-c2ccc(C#CC#Cc3cnc([C@@H]4CCCN4C(=O)[C@H](NC(=O)OC)c4ccccc4)[nH]3)c(-c3cccc(F)c3F)c2)[nH]1)C(C)C.Cl.Cl
CC50 at 72 h [1]: > 10 µM

Compound: COC(=O)N[C@H](C(=O)N1CCC[C@H]1c1ncc(C#CC#Cc2ccc(-c3cnc([C@@H]4CCCN4C(=O)[C@@H](NC(=O)OC)C(C)C)[nH]3)cc2-c2ccc3ccccc3c2)[nH]1)C(C)C
CC50 at 72 h [1]: > 10 µM

Compound: COC(=O)N[C@H](C(=O)N1CCC[C@H]1c1ncc(-c2ccc(C#CC#Cc3cnc([C@@H]4CCCN4C(=O)[C@H](NC(=O)OC)c4ccccc4)[nH]3)c(Oc3ccccc3)c2)[nH]1)C(C)C
CC50 at 72 h [1]: > 10 µM

Compound: COC(=O)N[C@H](C(=O)N1CCC[C@H]1c1ncc(-c2ccc(C#CC#Cc3cnc([C@@H]4CCCN4C(=O)[C@H](NC(=O)OC)c4ccccc4)[nH]3)c(N(C)c3ccccc3)c2)[nH]1)C(C)C
CC50 at 72 h [1]: > 10 µM

Compound: COC(=O)N[C@H](C(=O)N1CCC[C@H]1c1ncc(-c2cc(C)c(C#CC#Cc3cnc([C@@H]4CCCN4C(=O)[C@H](NC(=O)OC)c4ccccc4)[nH]3)c(-c3ccccc3)c2)[nH]1)C(C)C
CC50 at 72 h [1]: > 10 µM

Compound: COC(=O)N[C@H](C(=O)N1CCC[C@H]1c1ncc(-c2cc(F)c(C#CC#Cc3cnc([C@@H]4CCCN4C(=O)[C@H](NC(=O)OC)c4ccccc4)[nH]3)c(-c3ccccc3)c2)[nH]1)C(C)C
CC50 at 72 h [1]: > 10 µM

Compound: COC(=O)N[C@H](C(=O)N1CCC[C@H]1c1ncc(-c2ccc(C#CC#Cc3cnc([C@@H]4CCCN4C(=O)[C@H](NC(=O)OC)c4ccccc4)[nH]3)c(N3CCN(C)CC3)c2)[nH]1)C(C)C
CC50 at 72 h [1]: > 10 µM
